Compound activity deposited in PubChem BioAssay by Broad Institute.
In the library only some 2.1% were active in any assay of this set; here they are far more common.
XiGFP reactiv = activators of inactive X chromosome reactivation, primary screen, imaging, XiGFP fibroblasts, GFP high-content imaging, set 2; XiGFP mouse fibroblasts, % GFP-positive cells imaging, 3 d; cells co-treated with 5-aza-dC sensitizer; scaled so ellipticine positive control = 100%; 360,000 tested, 0.055% active; activation, % at 7.58 µM;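 active = mean normalized replicate activation at least 10% and every replicate at or above 10%; inconclusive = only one of the two criteria met; inactive = mean below 10% and not all replicates reach 10%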;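 note: 0% = median of on-plate neutral control wells and 100% = ellipticine 6 µM median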
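System: 68-5-11 XiGFP fibroblast line; Timing: 3 days compound exposure; Compound dosing: one concentration, pinned; Benchmarks: positive control ellipticine, 6 µM final; Buffer or medium: DMEM containing 5-aza-dC.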
DENV2 CPE rescue = inhibitors of DENV2 cytopathic effect, primary screen, cell-based, plate reader, single concentration | CPE inhibition, % at 9.99 µM | 350,000 tested, 1.7% active | AID 651640, 2012 | DENV2-infected cells, cytopathic effect rescue; in the data active = CPE inhibition above about 20%, passing the limit was not always enough; inconclusive = no clear call, values can overlap the other calls; tested in BHK-21 cells;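 note: 0% = median of neutral control wells and 100% = median of positive control wells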
Statin myotox sup = suppressors of statin myotoxicity in C2C12 myotubes, primary screen, cell-based, single point, plate reader | C2C12 myotubes + simvastatin, ATP luminescence, 48 h; scaled: DMSO 0, geranylgeraniol control 100 | rescue of ATP level, % at 7.49 µM | 330,000 tested, 0.78% active | AID 602340, 2012;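 active = mean ATP rescue above about 67%, or every replicate alone reaching that limit, limit read from the data, passing the limit was not always enough; inconclusive = no clear call, values can overlap the other calls; inactive = mean under the limit and some replicate under it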;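 note: myotubes were challenged with 10 µM simvastatin during compound exposure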
Cneo AK release = Cryptococcus neoformans cell lysis inducers, primary screen, AK release luminescence, single concentration; lysis activity, % at 15 µM; 360,000 tested, 0.2% active; AID 651654, 2012; C. neoformans lysis, adenylate kinase release luminescence, 4 h; normalised: neutral wells 0, clomiphene wells 100;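 active = mean lysis activity across replicates of at least 80%, whatever share of replicates individually reach that level; inactive = mean lysis activity below 80%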
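Assay system: log-phase C. neoformans yeast / Quantity: yeast cell density of 5 × 10^6 cells/mL / Medium: fresh YPD growth medium / Compound: single dose / Timing: static 4 h at 37 °C with compound, 1 h detection / Measured by: adenylate kinase release luminescence / Read-out: lysis from increased AK signal / Benchmarks: Clomiphene as positive lysis control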
The depositor's hits bear a star; ? = inconclusive; nt = not tested or not shown; ! = a repeat was not active.

SMILES | XiGFP reactiv | DENV2 CPE rescue | Statin myotox sup | Cneo AK release
C[C@H](CO)N1C[C@H](C)[C@H](CN(C)C(=O)c2ccncc2)Oc2ncc(C#C[C@@H](C)O)cc2C1=O | 0.9 | -7.1 | nt | nt
CN(C)C(=O)c1cccc(-c2ccc([C@@H]3[C@H]4CN(C(=O)Cc5ccccc5)CC(=O)N4[C@H]3CO)cc2)c1 | 0.1 | -0.6 | nt | nt
C[C@@H]1CCCCO[C@@H](CN(C)Cc2ccc(C(F)(F)F)cc2)[C@@H](C)CN([C@@H](C)CO)C(=O)c2cc(NC(=O)CCC(F)(F)F)ccc2O1 | -1.1 | -2.5 | 83.2* | -5.4
CNC[C@H]1Oc2ccc(NC(=O)Nc3ccc(F)cc3)cc2C(=O)N([C@H](C)CO)C[C@@H]1C | 0.0 | ? | 6.2 | -2.4
O=C(OCc1ccccc1)c1ccc(NCc2cc(O)ccc2O)cc1 | 0.0 | -4.2 | nt | nt
CC1CCN(c2ccc3c(c2)S(=O)(=O)c2cccc(C(=O)NC4CCCCC4)c2C3=O)CC1 | 0.0 | 33.6* | 16.5 | -1.7
C[C@@H]1CN([C@@H](C)CO)C(=O)c2cccc(NC(=O)Nc3ccc(C(F)(F)F)cc3)c2O[C@H]1CN(C)S(=O)(=O)c1ccc(Cl)cc1 | 0.0 | -6.1 | -5.0 | -1.0
C[C@@H]1CN([C@@H](C)CO)C(=O)CCCn2nncc2CO[C@H]1CN(C)C(=O)Nc1ccccc1 | 0.4 | 30.8* | -0.5 | -0.2
C[C@@H]1CCCCO[C@H](CN(C)C(=O)Nc2ccc3c(c2)OCO3)[C@H](C)CN([C@@H](C)CO)C(=O)c2cc(NC(=O)NC3CCCCC3)ccc2O1 | 0.1 | nt | nt | 53.8
Cn1cnc(S(=O)(=O)N[C@H]2CC[C@H](CC(=O)Nc3ccccc3)O[C@@H]2CO)c1 | 0.4 | -0.3 | 0.6 | -3.6
Cc1ccc(S(=O)(=O)N(C)C[C@H]2Oc3c(NC(=O)Nc4ccc(C(F)(F)F)cc4)cccc3C(=O)N([C@H](C)CO)C[C@H]2C)cc1 | 0.3 | 1.2 | 6.2 | -0.4
COc1ccc(NC(=O)Nc2ccc3c(c2)C(=O)N([C@H](C)CO)C[C@H](C)[C@H](CN(C)S(=O)(=O)c2ccc(Cl)cc2)OCCCC[C@@H](C)O3)cc1 | 0.3 | ? | nt | 3.8
COCC(=O)N1CC2(CCN(Cc3cncnc3)CC2)c2c(n(C)c3cc(OC)ccc23)[C@H]1CO | 0.0 | 50.1* | nt | nt
CN1C[C@@H]2[C@@H]3C(=O)N(Cc4ccccc4)C(=O)[C@@H]3[C@](C)(C1=O)N2C(=O)c1ccc(C(C)(C)C)cc1 | 0.1 | 53.8* | 7.8 | 4.7
O=c1cc(-c2ccccc2)c2ccccc2[nH]1 | nt | nt | -9.7 | -1.3
CCCc1cn(CC[C@@H]2CC[C@@H](NC(=O)Nc3ccc4c(c3)OCO4)[C@@H](CO)O2)nn1 | -0.2 | 7.7 | 4.7 | -2.4
Cc1ccc(NC(=O)NCCN2CCCCC2)cc1 | 0.0 | 0.1 | -5.9 | -1.5
CO[C@H]1CN(C)C(=O)c2cc(NC(=O)c3ccccc3F)ccc2OC[C@H](C)N(CC2CCOCC2)C[C@H]1C | 0.0 | 80.9* | -9.2 | 97.8*
CC1CN(C2=CC(=O)CCC2)CC(C)O1 (stereo unspecified) | 0.3 | 21.2* | nt | nt
COc1ccc2c3c([nH]c2c1)[C@H](CO)N(C(=O)Nc1ccc(F)cc1)CC31CN(Cc2cc(-c3ccccc3)on2)C1 | 0.0 | 50.2* | nt | nt
CCCCn1c(N)c(N(CCOC)C(=O)c2cc(=O)[nH]c3ccccc23)c(=O)[nH]c1=O | -0.1 | 73.3* | 7.3 | 1.3
C[C@@H]1CN([C@@H](C)CO)C(=O)c2ccccc2-c2ccccc2CO[C@@H]1CN(C)C(=O)Nc1ccc2c(c1)OCO2 | ? | 5.6 | -2.5 | -0.5
O=C(CC(F)(F)F)N1C[C@@H]2[C@H](c3ccccc31)[C@H](CO)N2C(=O)C1CCCC1 | 4.7 | 21.0* | -3.8 | -5.0
COc1ccc2c3c(n(C)c2c1)[C@H](CO)N(S(C)(=O)=O)CC31CCN(C(=O)c2ccccn2)CC1 | 0.0 | 77.3* | nt | nt
CCNC(=O)C[C@@H]1CC[C@H]2[C@@H](COC[C@H](O)CN2C(=O)CC)O1 | 0.0 | 48.3* | -3.9 | -3.8
SMILES | XiGFP reactiv | DENV2 CPE rescue | Statin myotox sup | Cneo AK release
O=C(C1CC1)N1C[C@@H]2[C@H](c3ccccc31)[C@H](CO)N2C(=O)c1ccccn1 | 0.0 | 10.4 | -2.7 | 0.4
C[C@H]1CCCCO[C@@H](CN(C)C(=O)Nc2ccc(F)cc2)[C@@H](C)CN([C@@H](C)CO)C(=O)c2cc(NS(=O)(=O)c3cccs3)ccc2O1 | -0.1 | 19.1 | 18.2 | 12.6
O=C(O)C[C@@H]1C[C@@H]2c3cc(NC(=O)C4CCC4)ccc3O[C@@H]2[C@H](CO)O1 | 0.0 | -10.1 | nt | nt
C=CCOc1ccc2c(OC)c3ccoc3nc2c1OC | nt | nt | 92.1* | -3.1
C[C@@H]1CCCCO[C@H](CN(C)Cc2ccccc2)[C@H](C)CN([C@H](C)CO)C(=O)c2cc(NC(=O)Nc3ccc(C(F)(F)F)cc3)ccc2O1 | 0.4 | -20.3 | nt | -16.3
O=C(Nc1ccc2c(c1)[C@H]1C[C@@H](CC(=O)N3CCCCC3)O[C@@H](CO)[C@H]1O2)c1ccc2c(c1)OCO2 | 0.6 | -5.1 | 4.3 | 12.9
COc1ccc2c3c([nH]c2c1)[C@@H](CO)N(Cc1nccs1)CC31CN(Cc2cccnc2)C1 | -0.1 | -6.3 | nt | nt
CCCC#Cc1ccc([C@H]2[C@H](C#N)N(C(=O)C3CC3)[C@H]2CO)cc1 | 0.1 | 9.6 | -18.8 | -5.3
CCCC[C@@H]1CNC(=O)C(=O)N1CCCCC1CCCCC1 | -0.1 | 42.4* | nt | nt
CCC(=O)N1CC2(CN(Cc3ccc(F)cc3)C2)c2c(n(C)c3cc(OC)ccc23)[C@@H]1CO | 0.0 | 21.4* | nt | nt
O=S1(=O)CCO[C@H]2Cc3ccccc3[C@H]2N1Cc1ccc(Cl)cc1 | -0.2 | 85.2* | -0.5 | -1.1
Cc1noc(C)c1NC(=O)NCC[C@@H]1CC[C@@H](NC(=O)Cc2cccnc2)[C@@H](CO)O1 | 0.5 | -7.0 | 10.9 | 5.4
C[C@H]1CN([C@@H](C)CO)S(=O)(=O)c2ccc(Br)cc2O[C@H]1CN(C)S(=O)(=O)c1ccccc1F | 0.0 | 2.7 | 6.9 | 103.7*!
O=C(CN1CCOCC1)N1CCCCN2[C@H](CO)[C@H](c3ccc(C#Cc4ccccc4F)cc3)[C@H]2C1 | 0.1 | 0.1 | -11.5 | 5.6
CCOC(=O)C1=NN(C(=O)COc2ccccc2)C(O)(c2ccc(Cl)cc2)C1 (stereo unspecified) | -0.1 | -9.2 | nt | nt
C[C@H]1CCCCO[C@H](CN(C)Cc2ccc(C(F)(F)F)cc2)[C@@H](C)CN([C@@H](C)CO)C(=O)c2cc(NC(=O)Nc3cccc4ccccc34)ccc2O1 | 0.3 | -18.5 | nt | 1.1
Cc1cccc(C)c1OCC(O)Cn1ccnc1C (stereo unspecified) | 0.0 | 40.2* | 17.3 | 1.1
C=CCN(c1ccccc1OC)S(=O)(=O)c1cccc(C(=O)OC2CCOC2=O)c1 (stereo unspecified) | 0.0 | -5.7 | 113.8* | 1.3
COc1ccccc1-c1c(C)nn2c(N3CCC4(CC3)OCCO4)cc(C)nc12 | nt | nt | 85.3* | 6.1
CS(=O)(=O)N(CCc1ccccc1)CC(=O)Nc1ccccc1 | 0.1 | 7.4 | 4.5 | -2.4
